Experimental data published in ChEMBL document CHEMBL5678818, “Discovery of potent SOS1 inhibitors that block RAS activation via disruption of the RAS-SOS1 interaction” (Proc Natl Acad Sci U S A, 2019).

How the values were obtained:
[1] = target: AP2-associated protein kinase 1 (Homo sapiens) (UniProt Q2M2I8); test: Inhibition of AAK1 (unknown origin) assessed as residual activity at 1000 nM by KINOMEscan analysis relative to control
[2] = target: RAC-beta serine/threonine-protein kinase (Homo sapiens) (UniProt P31751); test: Inhibition of AKT2 (unknown origin) assessed as residual activity at 1000 nM by KINOMEscan analysis relative to control
[3] = target: T1, Calcium/calmodulin-dependent protein kinase type IV (Homo sapiens) (UniProt Q16566); test: Inhibition of CAMK4 (unknown origin) assessed as residual activity at 1000 nM by KINOMEscan analysis relative to control
T1 sequence (whole entry): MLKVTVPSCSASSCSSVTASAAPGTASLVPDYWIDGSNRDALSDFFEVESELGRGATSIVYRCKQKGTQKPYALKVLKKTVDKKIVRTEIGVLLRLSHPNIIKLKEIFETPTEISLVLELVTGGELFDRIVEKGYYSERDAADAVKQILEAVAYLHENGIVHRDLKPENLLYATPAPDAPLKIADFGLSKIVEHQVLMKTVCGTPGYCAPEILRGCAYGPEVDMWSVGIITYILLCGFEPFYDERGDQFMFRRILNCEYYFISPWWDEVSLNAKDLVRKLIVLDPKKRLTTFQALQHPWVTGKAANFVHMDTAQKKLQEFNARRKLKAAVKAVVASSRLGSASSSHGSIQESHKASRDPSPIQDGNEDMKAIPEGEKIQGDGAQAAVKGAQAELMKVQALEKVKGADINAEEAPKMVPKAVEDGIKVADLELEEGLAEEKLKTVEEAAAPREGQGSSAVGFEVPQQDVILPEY

[4] = target: T2, Mitogen-activated protein kinase kinase kinase 2 (Homo sapiens) (UniProt Q9Y2U5); test: Inhibition of MAP3K2 (unknown origin) assessed as residual activity at 1000 nM by KINOMEscan analysis relative to control
T2 sequence (whole entry): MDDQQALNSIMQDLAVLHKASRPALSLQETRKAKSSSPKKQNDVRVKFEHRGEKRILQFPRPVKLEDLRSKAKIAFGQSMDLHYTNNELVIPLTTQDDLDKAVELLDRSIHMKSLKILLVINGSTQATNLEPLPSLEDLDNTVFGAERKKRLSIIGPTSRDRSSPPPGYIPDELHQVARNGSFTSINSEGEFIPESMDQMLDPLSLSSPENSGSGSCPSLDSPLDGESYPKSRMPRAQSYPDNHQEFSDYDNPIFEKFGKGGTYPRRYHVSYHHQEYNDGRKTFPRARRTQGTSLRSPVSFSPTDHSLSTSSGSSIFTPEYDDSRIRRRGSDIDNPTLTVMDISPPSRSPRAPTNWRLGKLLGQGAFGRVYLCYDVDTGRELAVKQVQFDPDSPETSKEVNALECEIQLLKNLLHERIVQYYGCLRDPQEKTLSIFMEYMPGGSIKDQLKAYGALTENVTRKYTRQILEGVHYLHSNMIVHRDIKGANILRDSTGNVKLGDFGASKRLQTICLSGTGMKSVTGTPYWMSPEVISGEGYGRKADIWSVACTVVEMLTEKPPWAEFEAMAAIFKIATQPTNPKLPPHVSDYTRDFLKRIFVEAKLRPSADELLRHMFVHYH

[5] = target: Mitogen-activated protein kinase kinase kinase 11 (Homo sapiens) (UniProt Q16584); test: Inhibition of MLK3 (unknown origin) assessed as residual activity at 1000 nM by KINOMEscan analysis relative to control
[6] = target: T3, Serine/threonine-protein kinase Nek1 (Homo sapiens) (UniProt Q96PY6); test: Inhibition of NEK1 (unknown origin) assessed as residual activity at 1000 nM by KINOMEscan analysis relative to control
T3 sequence (whole entry): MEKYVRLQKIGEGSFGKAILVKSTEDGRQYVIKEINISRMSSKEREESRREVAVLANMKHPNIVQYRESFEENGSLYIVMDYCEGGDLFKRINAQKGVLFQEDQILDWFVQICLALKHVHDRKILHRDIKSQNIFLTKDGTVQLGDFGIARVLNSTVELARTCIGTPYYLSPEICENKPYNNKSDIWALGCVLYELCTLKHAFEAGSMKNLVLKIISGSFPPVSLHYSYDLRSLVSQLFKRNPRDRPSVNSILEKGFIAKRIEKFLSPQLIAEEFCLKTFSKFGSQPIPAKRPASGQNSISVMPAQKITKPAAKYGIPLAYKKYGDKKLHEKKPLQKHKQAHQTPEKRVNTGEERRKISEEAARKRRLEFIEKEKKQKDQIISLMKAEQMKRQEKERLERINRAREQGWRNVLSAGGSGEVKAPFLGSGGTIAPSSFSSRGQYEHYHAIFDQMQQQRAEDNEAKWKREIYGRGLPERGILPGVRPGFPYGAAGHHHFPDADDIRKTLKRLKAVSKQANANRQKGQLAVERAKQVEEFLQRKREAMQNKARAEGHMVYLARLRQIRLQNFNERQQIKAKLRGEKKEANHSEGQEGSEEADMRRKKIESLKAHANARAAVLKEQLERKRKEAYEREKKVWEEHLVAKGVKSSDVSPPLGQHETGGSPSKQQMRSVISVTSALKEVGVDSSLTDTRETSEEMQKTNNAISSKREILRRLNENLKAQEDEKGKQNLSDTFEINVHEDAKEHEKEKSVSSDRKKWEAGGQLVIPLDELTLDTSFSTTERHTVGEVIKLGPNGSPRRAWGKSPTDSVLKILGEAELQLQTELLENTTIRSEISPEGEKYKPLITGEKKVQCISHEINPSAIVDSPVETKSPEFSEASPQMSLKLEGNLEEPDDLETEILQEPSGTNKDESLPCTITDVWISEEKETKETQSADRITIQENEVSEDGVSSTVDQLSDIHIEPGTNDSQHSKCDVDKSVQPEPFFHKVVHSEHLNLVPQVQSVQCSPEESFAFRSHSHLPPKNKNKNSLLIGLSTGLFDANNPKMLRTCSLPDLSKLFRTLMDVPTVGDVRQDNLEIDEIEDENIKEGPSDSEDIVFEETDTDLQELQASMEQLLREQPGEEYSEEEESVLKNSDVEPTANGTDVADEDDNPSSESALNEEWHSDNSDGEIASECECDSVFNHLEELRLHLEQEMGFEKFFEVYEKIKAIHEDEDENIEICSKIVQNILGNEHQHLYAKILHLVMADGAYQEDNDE

[7] = target: Cyclin-dependent kinase 14 (Homo sapiens) (UniProt O94921); test: Inhibition of PFTK1 (unknown origin) assessed as residual activity at 1000 nM by KINOMEscan analysis relative to control
NCI-H358 = test: Antiproliferative activity against human NCI-H358 cells assessed as inhibition of cell viability incubated for 72 hrs by Cell Titer Glo assay; format: functional, cell-based; details: NCI-H358, 72 h
In short: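 NCI-H358 cells (KRAS G12C mutant) were sourced from ATCC.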

Calu-1 = test: Antiproliferative activity against human Calu-1 cells assessed as inhibition of cell viability incubated for 72 hrs by Cell Titer Glo assay; format: functional, cell-based; details: Calu-1, 72 h

Sequence of RAC-beta serine/threonine-protein kinase (Homo sapiens) (P31751 whole entry): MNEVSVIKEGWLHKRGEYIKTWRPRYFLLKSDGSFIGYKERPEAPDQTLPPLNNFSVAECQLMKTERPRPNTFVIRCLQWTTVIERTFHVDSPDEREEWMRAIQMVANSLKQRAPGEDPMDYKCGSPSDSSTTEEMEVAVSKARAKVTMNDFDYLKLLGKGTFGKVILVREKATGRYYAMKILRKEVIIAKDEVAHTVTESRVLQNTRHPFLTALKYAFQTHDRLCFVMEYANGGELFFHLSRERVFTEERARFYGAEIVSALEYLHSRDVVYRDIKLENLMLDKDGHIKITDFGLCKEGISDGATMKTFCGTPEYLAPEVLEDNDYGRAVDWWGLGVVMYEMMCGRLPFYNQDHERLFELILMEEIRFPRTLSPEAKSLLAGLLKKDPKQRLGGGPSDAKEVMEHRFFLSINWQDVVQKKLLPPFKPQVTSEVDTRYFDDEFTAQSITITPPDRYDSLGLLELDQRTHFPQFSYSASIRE
Sequence of AP2-associated protein kinase 1 (Homo sapiens) (Q2M2I8 whole entry, looked up): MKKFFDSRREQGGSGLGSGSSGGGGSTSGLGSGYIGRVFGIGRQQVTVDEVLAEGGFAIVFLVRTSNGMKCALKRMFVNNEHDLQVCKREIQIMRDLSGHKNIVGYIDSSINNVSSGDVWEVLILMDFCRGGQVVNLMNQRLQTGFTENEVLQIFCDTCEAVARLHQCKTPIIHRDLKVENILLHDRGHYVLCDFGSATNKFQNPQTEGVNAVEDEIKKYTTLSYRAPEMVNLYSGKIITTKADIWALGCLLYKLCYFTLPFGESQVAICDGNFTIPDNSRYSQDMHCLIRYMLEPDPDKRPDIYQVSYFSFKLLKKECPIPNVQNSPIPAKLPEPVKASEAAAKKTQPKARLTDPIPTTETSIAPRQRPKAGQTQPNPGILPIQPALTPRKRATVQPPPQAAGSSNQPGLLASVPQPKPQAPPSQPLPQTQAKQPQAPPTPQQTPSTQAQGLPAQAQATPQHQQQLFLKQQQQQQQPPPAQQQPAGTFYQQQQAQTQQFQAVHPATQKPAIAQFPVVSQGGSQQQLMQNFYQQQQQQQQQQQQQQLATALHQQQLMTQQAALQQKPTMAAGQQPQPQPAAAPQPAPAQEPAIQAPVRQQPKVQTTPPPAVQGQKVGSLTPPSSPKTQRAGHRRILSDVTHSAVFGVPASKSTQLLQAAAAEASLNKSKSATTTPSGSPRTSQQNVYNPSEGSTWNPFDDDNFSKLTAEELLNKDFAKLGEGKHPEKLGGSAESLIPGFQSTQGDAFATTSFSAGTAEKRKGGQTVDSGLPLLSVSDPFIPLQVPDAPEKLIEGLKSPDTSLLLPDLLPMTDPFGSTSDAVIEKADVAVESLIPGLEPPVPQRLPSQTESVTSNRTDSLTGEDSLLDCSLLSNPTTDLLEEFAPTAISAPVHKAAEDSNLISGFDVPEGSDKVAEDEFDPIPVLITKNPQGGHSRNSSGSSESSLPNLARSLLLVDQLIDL
Sequence of Mitogen-activated protein kinase kinase kinase 11 (Homo sapiens) (Q16584 whole entry, looked up): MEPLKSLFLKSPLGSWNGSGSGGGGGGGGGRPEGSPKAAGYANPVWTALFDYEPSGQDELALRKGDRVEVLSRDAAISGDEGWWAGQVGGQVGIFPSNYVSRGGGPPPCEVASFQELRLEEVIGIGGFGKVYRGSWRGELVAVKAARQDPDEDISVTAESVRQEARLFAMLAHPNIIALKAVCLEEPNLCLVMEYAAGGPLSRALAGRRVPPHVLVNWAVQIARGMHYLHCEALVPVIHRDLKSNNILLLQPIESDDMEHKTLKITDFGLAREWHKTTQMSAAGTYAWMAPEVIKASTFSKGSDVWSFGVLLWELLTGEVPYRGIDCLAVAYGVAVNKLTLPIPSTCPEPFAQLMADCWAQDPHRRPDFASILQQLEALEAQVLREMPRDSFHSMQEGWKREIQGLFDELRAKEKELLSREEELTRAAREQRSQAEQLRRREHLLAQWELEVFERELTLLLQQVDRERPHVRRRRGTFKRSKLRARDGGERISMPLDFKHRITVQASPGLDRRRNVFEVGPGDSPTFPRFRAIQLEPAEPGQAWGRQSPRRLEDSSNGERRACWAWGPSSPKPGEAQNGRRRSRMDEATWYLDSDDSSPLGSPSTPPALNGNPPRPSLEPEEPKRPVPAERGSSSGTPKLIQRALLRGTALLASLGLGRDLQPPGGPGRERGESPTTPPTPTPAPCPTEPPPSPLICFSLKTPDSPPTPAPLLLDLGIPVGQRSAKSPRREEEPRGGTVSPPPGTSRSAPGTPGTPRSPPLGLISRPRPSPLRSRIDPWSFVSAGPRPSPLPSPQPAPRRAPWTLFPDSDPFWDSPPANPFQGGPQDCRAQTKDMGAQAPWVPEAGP
Sequence of Cyclin-dependent kinase 14 (Homo sapiens) (O94921 whole entry): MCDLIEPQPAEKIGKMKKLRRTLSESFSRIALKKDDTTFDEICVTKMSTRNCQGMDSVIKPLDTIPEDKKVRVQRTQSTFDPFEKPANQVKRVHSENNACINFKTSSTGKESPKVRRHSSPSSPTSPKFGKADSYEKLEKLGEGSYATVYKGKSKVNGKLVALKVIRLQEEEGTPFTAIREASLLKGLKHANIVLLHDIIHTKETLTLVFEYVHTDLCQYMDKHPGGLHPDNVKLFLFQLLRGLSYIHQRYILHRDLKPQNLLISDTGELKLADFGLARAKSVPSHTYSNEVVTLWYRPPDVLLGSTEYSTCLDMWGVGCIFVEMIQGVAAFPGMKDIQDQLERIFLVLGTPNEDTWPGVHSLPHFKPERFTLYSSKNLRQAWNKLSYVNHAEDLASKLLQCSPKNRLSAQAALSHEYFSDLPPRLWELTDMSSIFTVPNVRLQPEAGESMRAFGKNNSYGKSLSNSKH

| SMILES | Activity [1] [%] | Activity [2] [%] | Activity [3] [%] | Activity [4] [%] | Activity [5] [%] | Activity [6] [%] | Activity [7] [%] | IC50 (NCI-H358) [µM] | IC50 (Calu-1) [µM] |
| --- | --- | --- | --- | --- | --- | --- | --- | --- | --- |
| COc1cc2nc(C)nc(N[C@H](C)c3cccc(-c4cn[nH]c4)c3)c2cc1OC | 100 | 99 | 92 | 76 | 100 | 100 | 93 | 13.6 | 17 |
| COc1cc2ncnc(N[C@H](C)c3cccc4ccccc34)c2cc1OC | 100 | 100 | 100 | 100 | 100 | 96 | 100 |  |  |
| CNCc1ccccc1-c1csc([C@@H](C)Nc2nc(C)nc3cc(OC)c(OC)cc23)c1 [BAY-293] |  |  |  |  |  |  |  | 3.48 | 3.19 |
